Results taken from ChEMBL document CHEMBL1275490, “Antifungal resistance of Candida glabrata vaginal isolates and development of a quantitative reverse transcription-PCR-based azole susceptibility assay” (2008).

Experiments:
Format in all cases: functional
[1] = system: Nakaseomyces glabratus; experiment: Antifungal activity against Candida glabrata clinical isolate overexpressing CDR1 gene obtained from cervicovaginal candidiasis patient assessed as resistant isolates by broth microdilution method
In short: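 Cervicovaginal swab isolates were classed by CLSI M27-A2 broth microdilution MIC. For expression, RNA came from mid-log cultures, column-purified and DNase-treated. Duplex qRT-PCR measured CDR1 (also PDH1, PDR1) against ACT1 as control, in triplicate independent amplifications from the same RNA. A ≥3-fold rise in CDR1 expression […].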

[2] = system: Nakaseomyces glabratus; experiment: Antifungal activity against Candida glabrata clinical isolate obtained from vulvovaginal candidiasis patient assessed as susceptible isolates by broth microdilution method
In short: (§1)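 C. glabrata isolates were recovered from cervicovaginal swabs. Species was identified by in-house species-specific real-time PCR and confirmed on chromogenic Candida agar. Susceptibility was tested by CLSI M27-A2 broth microdilution, and isolates were classed as S, S-DD or R from the MIC. Voriconazole categories used proposed breakpoints.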

[3] = system: Nakaseomyces glabratus; experiment: Antifungal activity against Candida glabrata clinical isolate obtained from vulvovaginal candidiasis patient assessed as resistant isolates by broth microdilution method; in short: as §1
[4] = system: Nakaseomyces glabratus; experiment: Antifungal activity against Candida glabrata clinical isolate obtained from cervicovaginal candidiasis patient assessed as susceptible dose-dependent isolates by broth microdilution method; in short: as §1
[5] = system: Nakaseomyces glabratus; experiment: Antifungal activity against Candida glabrata clinical isolate obtained from cervicovaginal candidiasis patient assessed as susceptible isolates by broth microdilution method; in short: as §1

Structure (SMILES) | Activity [1] | Activity [2] | Activity [3] | Activity [4] | Activity [5]
OC(Cn1cncn1)(Cn1cncn1)c1ccc(F)cc1F [FLUCONAZOLE] | 26.9% | 15.2% | 51.8% | 42.2% | 30.9%
Clc1ccc(COC(Cn2ccnc2)c2ccc(Cl)cc2Cl)c(Cl)c1 (stereo not given) [MICONAZOLE] | – | – | – | 0% | 100%
C[C@@H](c1ncncc1F)[C@](O)(Cn1cncn1)c1ccc(F)cc1F [VORICONAZOLE] | 24% | – | – | 13.7% | 62.3%
